Reference: PMC7657661 (Biochemical Journal, 2020)
Entries after “also recorded” stand apart in the source; their conditions may differ. Like-named read-outs stand apart in the source and are kept apart here. Each block holds one molecule with its values, some of them ahead of it.

Experiments:
mouse NaCT/Slc13a5 = target: T1, mouse NaCT/Slc13a5 (Mus musculus, UniProt Q67BT3); test: [14C]-citrate uptake in HEK293FT cells with ectopic expression of mouse Slc13a5; assay type: cell-based
T1 sequence (Q67BT3 1-572): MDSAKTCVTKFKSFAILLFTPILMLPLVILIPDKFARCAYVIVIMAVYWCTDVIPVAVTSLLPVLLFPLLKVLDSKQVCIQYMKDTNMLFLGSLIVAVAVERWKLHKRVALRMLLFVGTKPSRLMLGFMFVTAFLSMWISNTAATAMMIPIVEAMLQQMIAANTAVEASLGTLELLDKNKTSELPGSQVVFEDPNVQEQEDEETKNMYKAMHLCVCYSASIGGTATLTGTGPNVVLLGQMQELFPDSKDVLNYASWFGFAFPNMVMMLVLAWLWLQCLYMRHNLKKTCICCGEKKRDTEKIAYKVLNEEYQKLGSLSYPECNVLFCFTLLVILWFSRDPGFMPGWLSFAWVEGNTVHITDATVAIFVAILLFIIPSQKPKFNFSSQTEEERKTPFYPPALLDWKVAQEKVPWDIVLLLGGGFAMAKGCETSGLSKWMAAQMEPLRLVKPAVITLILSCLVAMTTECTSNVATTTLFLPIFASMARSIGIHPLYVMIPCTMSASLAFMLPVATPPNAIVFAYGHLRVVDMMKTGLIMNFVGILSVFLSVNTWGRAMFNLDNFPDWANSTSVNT
Procedure, shortened: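 Mouse Slc13a5 was transiently expressed in HEK293FT cells (CMV plasmid, Lipofectamine-3000) and assayed 48 h after transfection in NaCl buffer pH 7.5 without LiCl. Cells got a 30 min preincubation with 10 µM test compound or 100 µM reference NaCT inhibitor, two washes and 0 or 60 min recovery. Then 2 µM [14C]-citrate uptake ran 30 min, or with inhibitor co-present only during uptake. Na+-dependent uptake was normalised to protein.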

SLC5A8 = target: T2, SLC5A8 (Homo sapiens, UniProt Q8N695); test: [14C]-nicotinate uptake in HepG2 cells; assay type: cell-based; conditions: 10 µM, 30 min preincubation, washed, NaCl buffer pH 7.5
T2 sequence (Q8N695 1-610): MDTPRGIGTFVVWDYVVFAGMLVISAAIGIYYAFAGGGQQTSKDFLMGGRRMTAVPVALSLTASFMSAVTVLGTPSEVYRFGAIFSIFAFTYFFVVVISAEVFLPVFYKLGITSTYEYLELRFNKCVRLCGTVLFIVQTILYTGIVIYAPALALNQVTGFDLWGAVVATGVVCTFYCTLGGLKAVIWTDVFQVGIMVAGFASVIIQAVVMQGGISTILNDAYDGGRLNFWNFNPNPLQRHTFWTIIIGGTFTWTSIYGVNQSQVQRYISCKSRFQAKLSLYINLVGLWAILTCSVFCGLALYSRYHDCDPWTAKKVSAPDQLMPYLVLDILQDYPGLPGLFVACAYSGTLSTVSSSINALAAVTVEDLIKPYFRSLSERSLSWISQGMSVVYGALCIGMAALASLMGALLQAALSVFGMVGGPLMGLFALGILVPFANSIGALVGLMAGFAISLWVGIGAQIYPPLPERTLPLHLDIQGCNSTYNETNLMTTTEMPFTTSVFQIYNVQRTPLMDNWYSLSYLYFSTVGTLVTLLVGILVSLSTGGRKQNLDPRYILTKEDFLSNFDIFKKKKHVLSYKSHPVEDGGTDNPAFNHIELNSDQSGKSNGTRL
Procedure, shortened: (§1)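 HepG2 cells, 48 h after seeding, were preincubated 30 min with 10 µM test compound and washed; substrate uptake followed without inhibitor. [14C]-nicotinate and [3H]-arginine were run in NaCl buffer pH 7.5, and [3H]-glutamine and [3H]-tryptophan in NMDG buffer pH 7.5, each for 15 min. [14C]-lactate was run in NMDG buffer pH 6 for 3 min. Uptake was normalised to protein and compared with untreated control.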

mouse NaCT = conditions: cited from earlier work
SLC7A5 = SLC7A5 (Homo sapiens, UniProt Q01650); test: [3H]-glutamine and [3H]-tryptophan uptake in HepG2 cells; assay type: cell-based; conditions: 10 µM, 30 min preincubation, washed, NMDG buffer pH 7.5
Procedure, shortened: as §1

MCTs = test: [14C]-lactate uptake in HepG2 cells; assay type: cell-based, human; conditions: 10 µM, 30 min preincubation, washed, NMDG pH 6
Procedure, shortened: as §1

SLC6A14 = target: T3, SLC6A14 (Homo sapiens, UniProt Q9UN76); test: [3H]-arginine uptake in HepG2 cells; assay type: cell-based; conditions: 10 µM, 30 min preincubation, washed, NaCl buffer pH 7.5
T3 sequence (Q9UN76 1-642): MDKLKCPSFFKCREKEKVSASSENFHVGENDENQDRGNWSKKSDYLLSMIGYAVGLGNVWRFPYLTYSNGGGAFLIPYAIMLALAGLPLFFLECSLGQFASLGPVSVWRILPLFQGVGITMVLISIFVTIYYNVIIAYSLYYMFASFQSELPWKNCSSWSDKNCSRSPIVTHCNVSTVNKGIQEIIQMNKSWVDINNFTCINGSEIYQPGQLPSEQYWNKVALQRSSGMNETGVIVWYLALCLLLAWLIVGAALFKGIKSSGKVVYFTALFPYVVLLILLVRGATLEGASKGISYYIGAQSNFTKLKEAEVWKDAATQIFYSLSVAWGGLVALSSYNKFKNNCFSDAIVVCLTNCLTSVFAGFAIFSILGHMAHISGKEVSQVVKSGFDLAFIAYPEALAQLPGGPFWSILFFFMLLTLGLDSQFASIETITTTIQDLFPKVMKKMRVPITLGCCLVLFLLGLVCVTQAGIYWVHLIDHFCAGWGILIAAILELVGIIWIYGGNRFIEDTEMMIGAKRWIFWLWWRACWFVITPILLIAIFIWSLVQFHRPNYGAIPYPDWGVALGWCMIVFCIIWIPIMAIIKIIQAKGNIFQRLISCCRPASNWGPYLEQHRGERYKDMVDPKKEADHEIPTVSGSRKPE
Procedure, shortened: as §1

NaCT/SLC13A5 [1] = target: T4, NaCT/SLC13A5 (Homo sapiens, UniProt Q86YT5); test: [14C]-citrate uptake in HEK293FT cells with ectopic expression of human SLC13A5; assay type: cell-based
Procedure, shortened: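 Human SLC13A5 (CMV plasmid) was transiently expressed in HEK293FT cells by Lipofectamine-3000, assay 48 h post-transfection. Cells were preincubated 30 min in NaCl buffer (Hepes/Tris, pH 7.5) with the test compound (10 µM or a concentration series), washed twice, then given [14C]-citrate (2 µM) for 30 min at 37 °C without inhibitor. NMDG (Na+-free) uptake was subtracted and values normalised to protein. IC50 came from the dose-response.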

HepG2 cells = test: Colony formation assay; assay type: cell-based, human; conditions: 5 and 10 µM, 10 days, culture medium with 0.5 mM citrate
Procedure, shortened: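 HepG2 cells were seeded at 5000 per well in six-well plates and grown for 10 days in normal medium supplemented with 0.5 mM citrate. The medium held 0.1% DMSO alone, or the test compound at 5 or 10 µM plus 0.1% DMSO, and was renewed every other day. Cells were washed in PBS, methanol-fixed and Giemsa-stained. Colonies were photographed, then the stain was extracted and quantified against the no-inhibitor control.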

human NaCT = conditions: cited from earlier work
NaCT/SLC13A5 [2] = target: T4, NaCT/SLC13A5; test: Na+-coupled [14C]-citrate uptake in HepG2 cells; assay type: cell-based; conditions: for effect on Na+-dependent citrate uptake, compound present only during uptake: PF06761281 100 µM, BI01383298 10 µM; for maximal inhibition of citrate uptake: inhibitor present only during uptake; for reversibility of inhibition of SLC13A5: preincubation 30 min, then uptake
Procedure, shortened: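 HepG2 cells seeded at 4 × 10^5/well and assayed 48 h later. [14C]-citrate uptake measured for 30 min at 37°C in NaCl buffer pH 7.5 (Hepes/Tris), with or without 10 mM LiCl. Inhibitor either co-incubated during uptake, or preincubated 30 min and washed twice before inhibitor-free uptake. Recovery runs: 10 µM for 30 min in buffer or medium, washed, then held 0, 30 or 60 min (buffer) or 0 or 24 h (medium). Na+-free NMDG-Cl uptake subtracted; values protein-normalized (BCA).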

NaCT = conditions: cited from earlier work
[3] = HepG2, 10 µM, 30 min preincubation, washed, NaCl buffer pH 7.5

T4 sequence (Q86YT5 whole entry): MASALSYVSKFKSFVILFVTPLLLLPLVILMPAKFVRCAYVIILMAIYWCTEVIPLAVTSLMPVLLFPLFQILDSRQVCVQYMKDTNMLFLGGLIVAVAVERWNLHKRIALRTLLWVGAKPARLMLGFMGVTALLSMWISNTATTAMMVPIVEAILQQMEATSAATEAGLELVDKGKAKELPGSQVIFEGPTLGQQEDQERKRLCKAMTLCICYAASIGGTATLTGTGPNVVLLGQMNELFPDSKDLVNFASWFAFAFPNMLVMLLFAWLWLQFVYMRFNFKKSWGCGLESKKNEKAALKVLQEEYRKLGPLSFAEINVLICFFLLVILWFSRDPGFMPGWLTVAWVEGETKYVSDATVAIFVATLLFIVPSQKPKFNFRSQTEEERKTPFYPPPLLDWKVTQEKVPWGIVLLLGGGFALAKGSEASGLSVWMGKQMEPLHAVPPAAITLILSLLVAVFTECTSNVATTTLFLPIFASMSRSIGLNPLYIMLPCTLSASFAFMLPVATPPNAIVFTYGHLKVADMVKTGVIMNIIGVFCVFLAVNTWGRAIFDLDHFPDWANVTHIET
SLC7A5, sequence (Q01650 whole entry): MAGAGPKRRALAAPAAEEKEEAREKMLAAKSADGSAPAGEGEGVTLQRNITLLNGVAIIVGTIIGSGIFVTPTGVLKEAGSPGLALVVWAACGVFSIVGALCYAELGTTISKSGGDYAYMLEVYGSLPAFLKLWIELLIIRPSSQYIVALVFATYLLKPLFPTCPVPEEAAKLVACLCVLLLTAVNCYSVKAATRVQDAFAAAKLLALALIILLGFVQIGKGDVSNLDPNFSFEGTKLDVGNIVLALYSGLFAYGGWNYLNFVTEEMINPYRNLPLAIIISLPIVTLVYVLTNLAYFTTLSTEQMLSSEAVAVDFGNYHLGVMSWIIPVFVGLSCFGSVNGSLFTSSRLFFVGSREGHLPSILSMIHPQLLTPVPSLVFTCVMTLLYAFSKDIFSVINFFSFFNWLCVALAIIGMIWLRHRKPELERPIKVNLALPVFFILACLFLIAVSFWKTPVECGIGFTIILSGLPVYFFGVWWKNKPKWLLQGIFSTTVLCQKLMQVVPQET

- Nicotinate (8 µM) uptake (SLC5A8): 123 ± 4 pmol/mg of protein/15 min
- Nicotinate (8 µM) uptake, % Control (SLC5A8): 100 ± 3 % Control
- Glutamine (5 µM) uptake (SLC7A5): 306 ± 3 pmol/mg of protein/15 min
- Tryptophan (5 µM) uptake (SLC7A5): 76 ± 3 pmol/mg of protein/15 min
- Tryptophan (5 µM) uptake, % Control (SLC7A5): 95 ± 3 % Control
- Arginine (5 µM) uptake (SLC6A14): 935 ± 51 pmol/mg of protein/15 min
- Arginine (5 µM) uptake, % Control (SLC6A14): 101 ± 5 % Control
- IC50 (NaCT/SLC13A5 [1]): 0.171 ± 0.051 µM
- effect on human NaCT/SLC13A5 transporter activity (NaCT/SLC13A5 [1]; HEK293FT, 10 µM): complete inhibition
- preincubation time at which maximal inhibition is evident (NaCT/SLC13A5 [2]; HepG2, 10 µM inhibitor, washed, uptake without inhibitor): 30 min
- Citrate (7 µM) uptake (NaCT/SLC13A5 [2]; [3]): 88.2 ± 5.6 pmol/mg of protein/30 min
- Citrate (7 µM) uptake, % Control (NaCT/SLC13A5 [2]; [3]): 18 ± 1 % Control
- IC50 lower in presence of Li+ than in its absence (NaCT/SLC13A5 [2]; HepG2, 30 min preincubation, inhibitor also present during uptake): 2 fold
- inhibitory potency relative to PF06761281 (NaCT/SLC13A5 [2]; HepG2, BI01383298 10 µM vs PF06761281 100 µM): at least 10 times
- effect on Na+-dependent citrate uptake, compound present only during uptake (NaCT/SLC13A5 [2]; HepG2): inhibited
- maximal inhibition of citrate uptake (NaCT/SLC13A5 [2]; HepG2, absence of Li+): ~60%
- maximal inhibition of citrate uptake (NaCT/SLC13A5 [2]; HepG2, presence of Li+): ~60%
- increase in inhibitory potency with preincubation (NaCT/SLC13A5 [2]; HepG2, preincubated vs not preincubated, both in absence or presence of Li+): ~10 fold
- IC50 (NaCT/SLC13A5 [2]; IC50 for human NaCT (summary), human NaCT, HepG2 and HEK293 cells): ~0.1 µM
- type of inhibition of NaCT/SLC13A5 (NaCT/SLC13A5 [2]; kinetic analysis, Eadie–Hofstee plot): non-competitive
- reversibility of inhibition of SLC13A5 (NaCT/SLC13A5 [2]; washed): irreversible
SMILES: O=C(NCc1ccc(F)cc1)C1CCN(S(=O)(=O)c2cc(Cl)cc(Cl)c2)CC1 [BI01383298, 1-(3,5-Dichlorophenylsulfonyl)-N-(4-fluorobenzyl)piperidine-4-carboxamide]
- effect on mouse NaCT/Slc13a5 (mouse NaCT/Slc13a5; 10 µM, 30 min preincubation, uptake without inhibitor): not affected; also recorded: not inhibited; also recorded: little or no inhibition
- effect on mouse NaCT (mouse NaCT; ref Structural Genomics Consortium): no effect
- Lactate (3 µM) uptake (MCTs): 137 ± 7 pmol/mg of protein/3 min
- Lactate (3 µM) uptake, % Control (MCTs): 97 ± 5 % Control
- effect on HepG2 cell proliferation (HepG2 cells): decreased cell proliferation; also recorded: robust inhibition of cell proliferation; also recorded: does block the proliferation
- IC50 (human NaCT; read-out: IC50 for human NaCT, ref Structural Genomics Consortium): 0.025 to 0.06 µM

- effect on activity of mouse NaCT/Slc13a5 (mouse NaCT/Slc13a5; 100 µM): able to inhibit
- inhibitory potency for mouse NaCT/Slc13a5 compared with human NaCT/SLC13A5 (mouse NaCT/Slc13a5; 100 µM): greater than for human NaCT/SLC13A5
- effect on Na+-dependent citrate uptake, compound present only during uptake (NaCT/SLC13A5 [2]; HepG2): inhibited
- reversibility of inhibition of SLC13A5 (NaCT/SLC13A5 [2]; washed): at least partly reversible
SMILES: COc1ncc(C)cc1CC[C@@](O)(CC(=O)O)C(=O)O [PF06761281, (2R)-2-Hydroxy-2-[2-(2-methoxy-5-methyl-3-pyridinyl)ethyl]succinic acid]
- increase in inhibitor potency over PF-06649298 (human NaCT; optimized derivative): ~4 fold

SMILES: CC(C)(C)c1ccc(CC[C@@](O)(CC(=O)O)C(=O)O)cc1 [PF-06649298]
- species selectivity (mouse and human NaCTs) (mouse NaCT): no species selectivity
- IC50 (human NaCT; read-out: IC50 for NaCT-mediated citrate uptake, human NaCT): 0.4 to 10 µM

SMILES: O=C(O)CC(O)(CC(=O)O)C(=O)O [citrate]
- lower affinity of human NaCT for citrate than mouse NaCT (human NaCT; kinetic experiments under identical conditions): at least 30 fold

SMILES: CN(C)C(=N)N=C(N)N [metformin]
- effect on expression of NaCT in HepG2 cells (NaCT): suppresses the expression of NaCT
